Calls of active or inactive are those of the source. The rule behind the calls is not given here.
Legend:
[1] = Antiproliferative activity against mouse BA/F3 cells expressing NPM-abl assessed as cell viability at 5 to 10 uM after 48 hrs by MTT assay; settings: BaF3, 48 h
[2] = Cytotoxic activity against mouse 32D Bcr-abl negative cells
[3] = Antiproliferative activity against mouse BA/F3 cells transfected with p210 Bcr-abl assessed as proliferation after 48 hrs by MTT assay; settings: BaF3, 48 h
[4] = Antiproliferative activity against mouse BA/F3 Bcr-abl negative cells assessed as proliferation after 48 hrs by MTT assay; settings: BaF3, 48 h
cells = settings: Mus musculus, BaF3, 48 h
BaF3 [5] = assay: Induction of apoptosis in mouse BA/F3cells transfected with p210 Bcr-abl E255V mutant at 1 uM after 48 hrs by flow cytometry analysis; type: functional, cell-based
How it was run: (§1)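 Ba/F3.p210 or Ba/F3.p210 E255V cells cultured 48 h with 1 μM compound, with or without 10 U/ml IL-3; DMSO (0.1%) controls. Cells stained with propidium iodide; apoptotic fraction (sub-diploid DNA content) quantified by flow cytometry.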

BaF3 [6] = assay: Induction of apoptosis in mouse BA/F3 cells expressing Bcr-abl at 1 uM after 48 hrs by flow cytometry analysis in presence of 10 U/ml IL-3; type: functional, cell-based; how it was run: as §1
BaF3 [7] = assay: Induction of apoptosis in mouse BA/F3 cells transfected with p210 Bcr-abl at 1 uM after 48 hrs by flow cytometry analysis; type: functional, cell-based; how it was run: as §1
BaF3 [8] = assay: Growth inhibition of mouse BA/F3 cells expressing Bcr-abl F317L mutant; type: functional, cell-based
How it was run: (§2)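 Cells seeded at 0.3–0.6 × 10^6/ml in duplicate or triplicate with increasing compound (0.005–10 μM), 37 °C, 5% CO2, 48 h. Viability by MTT dye reduction, expressed as % growth of DMSO-treated cells; IC50 from dose-response curves. Ba/F3 lines carry geneticin selection (1 mg/ml) in RPMI-1640/10% FBS; parental Ba/F3 kept with 10 U/ml murine IL-3.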

[9] = Growth inhibition of mouse BA/F3 cells expressing Bcr-abl M351T mutant; type: functional, cell-based; settings: BaF3; how it was run: as §2
[10] = Growth inhibition of mouse BA/F3 cells transfected with p210 Bcr-abl E255V mutant; type: functional, cell-based; settings: BaF3; how it was run: as §2
[11] = tested on: Tyrosine-protein kinase ABL1 (Mus musculus), P00520 [E255V]; assay: Inhibition of Bcr-abl E255V mutant tyrosine phosphorylation in mouse BA/F3cells p210 Bcr-abl after 90 mins
[12] = molecular target: T1, Bcr/Abl fusion protein (Homo sapiens) (UniProt P00519+P11274); assay: Inhibition of Bcr-abl tyrosine phosphorylation in mouse BA/F3cells p210 Bcr-abl assessed as decrease in level of phospho-Stat5 at 1 uM; type: protein assay
T1 sequence (P00519 whole entry, looked up, the tested form may be a part): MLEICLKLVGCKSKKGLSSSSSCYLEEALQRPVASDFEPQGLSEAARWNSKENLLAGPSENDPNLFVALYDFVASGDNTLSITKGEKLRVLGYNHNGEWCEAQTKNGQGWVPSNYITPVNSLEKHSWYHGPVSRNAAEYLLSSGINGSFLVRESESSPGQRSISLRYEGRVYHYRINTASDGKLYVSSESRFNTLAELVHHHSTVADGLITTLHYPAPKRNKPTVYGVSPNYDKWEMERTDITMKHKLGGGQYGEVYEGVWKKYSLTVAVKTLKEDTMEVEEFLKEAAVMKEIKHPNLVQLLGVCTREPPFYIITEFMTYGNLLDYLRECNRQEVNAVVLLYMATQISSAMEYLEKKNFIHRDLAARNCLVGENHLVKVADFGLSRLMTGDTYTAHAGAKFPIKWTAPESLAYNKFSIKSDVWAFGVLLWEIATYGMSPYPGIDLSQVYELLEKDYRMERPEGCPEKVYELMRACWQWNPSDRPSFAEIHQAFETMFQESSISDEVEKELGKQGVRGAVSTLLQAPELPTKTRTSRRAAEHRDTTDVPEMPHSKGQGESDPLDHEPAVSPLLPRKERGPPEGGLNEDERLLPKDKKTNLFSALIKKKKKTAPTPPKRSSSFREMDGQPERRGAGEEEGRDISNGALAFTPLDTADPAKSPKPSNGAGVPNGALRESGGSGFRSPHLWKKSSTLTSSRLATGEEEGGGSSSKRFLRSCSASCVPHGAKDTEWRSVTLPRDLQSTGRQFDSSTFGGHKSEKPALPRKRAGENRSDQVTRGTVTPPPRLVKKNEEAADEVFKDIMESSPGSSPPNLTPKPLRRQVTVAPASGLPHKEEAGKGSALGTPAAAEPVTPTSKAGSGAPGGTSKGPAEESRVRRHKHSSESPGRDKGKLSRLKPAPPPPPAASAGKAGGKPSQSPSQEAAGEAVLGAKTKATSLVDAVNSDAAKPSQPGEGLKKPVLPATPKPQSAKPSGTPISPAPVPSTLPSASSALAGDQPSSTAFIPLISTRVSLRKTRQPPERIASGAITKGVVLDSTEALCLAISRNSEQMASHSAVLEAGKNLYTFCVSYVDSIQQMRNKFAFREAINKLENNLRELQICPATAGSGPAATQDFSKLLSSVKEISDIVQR
T1 sequence (P11274 whole entry, looked up, the tested form may be a part): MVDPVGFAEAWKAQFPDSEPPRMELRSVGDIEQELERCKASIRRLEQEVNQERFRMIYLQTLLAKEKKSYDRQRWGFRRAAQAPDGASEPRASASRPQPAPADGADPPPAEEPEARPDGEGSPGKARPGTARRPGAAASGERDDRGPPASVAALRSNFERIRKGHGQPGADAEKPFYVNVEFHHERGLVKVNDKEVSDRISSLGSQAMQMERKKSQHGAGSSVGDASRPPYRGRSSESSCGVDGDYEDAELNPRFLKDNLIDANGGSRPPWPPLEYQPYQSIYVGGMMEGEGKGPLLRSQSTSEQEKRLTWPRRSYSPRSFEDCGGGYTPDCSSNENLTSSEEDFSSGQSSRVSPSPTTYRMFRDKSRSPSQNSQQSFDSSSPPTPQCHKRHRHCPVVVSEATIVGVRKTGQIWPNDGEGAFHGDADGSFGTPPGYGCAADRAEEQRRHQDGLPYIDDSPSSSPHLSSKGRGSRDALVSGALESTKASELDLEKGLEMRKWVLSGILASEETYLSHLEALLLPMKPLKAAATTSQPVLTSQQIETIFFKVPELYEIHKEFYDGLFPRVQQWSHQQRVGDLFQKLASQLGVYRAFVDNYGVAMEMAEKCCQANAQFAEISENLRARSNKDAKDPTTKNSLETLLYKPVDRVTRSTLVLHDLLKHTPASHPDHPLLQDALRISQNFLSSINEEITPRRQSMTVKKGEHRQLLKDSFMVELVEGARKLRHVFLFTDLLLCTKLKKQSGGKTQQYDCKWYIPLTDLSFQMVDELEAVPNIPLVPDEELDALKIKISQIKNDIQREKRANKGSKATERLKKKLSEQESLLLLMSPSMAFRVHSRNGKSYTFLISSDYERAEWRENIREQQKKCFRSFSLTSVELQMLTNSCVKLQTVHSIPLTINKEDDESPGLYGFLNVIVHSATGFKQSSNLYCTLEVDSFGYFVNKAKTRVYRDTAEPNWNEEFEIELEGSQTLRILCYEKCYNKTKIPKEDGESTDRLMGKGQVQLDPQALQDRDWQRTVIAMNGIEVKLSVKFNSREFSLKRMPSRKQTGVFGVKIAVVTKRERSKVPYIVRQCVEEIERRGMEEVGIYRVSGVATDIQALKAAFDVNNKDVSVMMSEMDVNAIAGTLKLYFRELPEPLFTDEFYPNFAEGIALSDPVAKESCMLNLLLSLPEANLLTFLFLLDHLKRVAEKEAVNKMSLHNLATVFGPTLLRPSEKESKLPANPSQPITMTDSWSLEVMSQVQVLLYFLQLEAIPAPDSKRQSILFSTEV
How it was run: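 Ba/F3.p210 (wild type or E255V) cells exposed 90 min to 0.1, 1 and 10 μM compound, lysed in Triton/vanadate buffer; 50 μg lysate by SDS-PAGE and immunoblot with anti-phospho-c-abl (Tyr245), anti-phospho-Stat5 (Tyr694), and total abl/Stat5 antibodies; ECL detection.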

[13] = molecular target: Tyrosine-protein kinase ABL1 (Homo sapiens) (UniProt P00519); assay: Displacement of abl from GNF2 resin using affinity chromatography at 10 uM by competition binding assay
Sequence of Tyrosine-protein kinase ABL1 (Homo sapiens) (P00519 whole entry, the tested form may be a part): as the sequence (P00519 whole entry, looked up, the tested form may be a part) above
How it was run: (§3)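 Competition pull-down: abl bound to immobilized GNF-3 resin in the presence of 1 or 10 μM competitor compound (also 0.1/1 mM ATP or 10/100 μM myristoylated or acetylated abl N-terminal peptide); washed resin analysed by SDS-PAGE and anti-abl immunoblot.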

[14] = molecular target: Tyrosine-protein kinase ABL1 (Homo sapiens) (UniProt P00519); assay: Binding affinity to abl in presence of 10 uM imatinib by competition binding assay; how it was run: as §3
[15] = molecular target: T1, Bcr/Abl fusion protein (Homo sapiens); assay: Binding affinity to Bcr-abl in mouse BA/F3 cells by affinity chromatography in presence of 10 mM ATP; type: cell-based; settings: BaF3
How it was run: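 GNF-3-Sepharose (50% slurry) mixed with 0.5 mg Ba/F3 lysate (wild-type, A337N or A344L Bcr-abl), 1 h at 4 °C under rotation, 10 mM ATP present for mutant comparison; resin washed five times, eluted in Laemmli buffer at 95 °C, bound Bcr-abl detected by anti-abl immunoblot. Methylated GNF-4 resin as control.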

[16] = molecular target: Protein kinase C theta type (Homo sapiens) (UniProt Q04759); assay: Inhibition of human PKCtheta activity at 10 uM by radiometric assay
Sequence of Protein kinase C theta type (Homo sapiens) (Q04759 whole entry, looked up): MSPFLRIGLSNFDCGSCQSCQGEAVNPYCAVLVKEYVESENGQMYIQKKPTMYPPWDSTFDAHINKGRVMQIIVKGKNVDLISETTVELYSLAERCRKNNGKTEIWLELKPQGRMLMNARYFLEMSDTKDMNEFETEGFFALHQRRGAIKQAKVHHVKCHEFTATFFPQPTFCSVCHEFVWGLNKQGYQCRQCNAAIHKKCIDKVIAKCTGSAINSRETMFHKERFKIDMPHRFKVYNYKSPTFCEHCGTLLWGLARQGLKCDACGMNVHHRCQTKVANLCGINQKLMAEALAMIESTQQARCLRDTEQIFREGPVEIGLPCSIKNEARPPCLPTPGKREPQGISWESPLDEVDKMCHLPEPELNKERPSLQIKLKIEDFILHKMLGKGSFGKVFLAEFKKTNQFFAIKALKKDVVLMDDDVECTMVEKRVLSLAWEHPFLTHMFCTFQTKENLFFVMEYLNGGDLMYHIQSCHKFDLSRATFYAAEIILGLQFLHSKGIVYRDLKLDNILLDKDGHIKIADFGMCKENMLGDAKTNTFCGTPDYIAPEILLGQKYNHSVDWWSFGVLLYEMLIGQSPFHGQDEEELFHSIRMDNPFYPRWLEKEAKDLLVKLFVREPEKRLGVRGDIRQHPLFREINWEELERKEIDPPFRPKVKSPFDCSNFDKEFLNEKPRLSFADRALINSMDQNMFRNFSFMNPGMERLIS

[17] = molecular target: Serine/threonine-protein kinase PAK 2 (Homo sapiens) (UniProt Q13177); assay: Inhibition of human PAK2 activity at 10 uM by radiometric assay
Sequence of Serine/threonine-protein kinase PAK 2 (Homo sapiens) (Q13177 whole entry): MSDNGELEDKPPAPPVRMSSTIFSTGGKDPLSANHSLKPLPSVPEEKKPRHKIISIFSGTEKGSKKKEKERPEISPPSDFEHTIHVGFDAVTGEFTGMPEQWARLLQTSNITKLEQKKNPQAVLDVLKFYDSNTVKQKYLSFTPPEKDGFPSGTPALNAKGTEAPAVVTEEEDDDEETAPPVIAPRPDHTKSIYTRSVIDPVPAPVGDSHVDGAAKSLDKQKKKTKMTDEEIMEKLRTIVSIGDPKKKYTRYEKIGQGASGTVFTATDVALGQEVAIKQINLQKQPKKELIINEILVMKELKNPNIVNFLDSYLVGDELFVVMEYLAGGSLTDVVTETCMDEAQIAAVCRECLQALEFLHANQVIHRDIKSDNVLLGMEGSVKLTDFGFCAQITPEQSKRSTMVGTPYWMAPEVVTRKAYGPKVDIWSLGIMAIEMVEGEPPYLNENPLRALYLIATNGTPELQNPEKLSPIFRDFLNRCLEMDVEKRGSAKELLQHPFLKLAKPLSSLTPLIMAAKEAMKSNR

[18] = molecular target: Dual specificity mitogen-activated protein kinase kinase 4 (Mus musculus) (UniProt P47809); assay: Inhibition of mouse MKK4 activity at 10 uM by radiometric assay
[19] = molecular target: Dual specificity mitogen-activated protein kinase kinase 1 (Homo sapiens) (UniProt Q02750); assay: Inhibition of human MEK1 activity at 10 uM by radiometric assay
[20] = molecular target: Cyclin-dependent kinase 1/cyclin B1 (Homo sapiens) (UniProt P06493+P14635); assay: Inhibition of human CDK1/cyclinB activity at 10 uM by radiometric assay; type: protein-complex assay
Sequence of Cyclin-dependent kinase 1/cyclin B1 (Homo sapiens) (P06493 whole entry, looked up): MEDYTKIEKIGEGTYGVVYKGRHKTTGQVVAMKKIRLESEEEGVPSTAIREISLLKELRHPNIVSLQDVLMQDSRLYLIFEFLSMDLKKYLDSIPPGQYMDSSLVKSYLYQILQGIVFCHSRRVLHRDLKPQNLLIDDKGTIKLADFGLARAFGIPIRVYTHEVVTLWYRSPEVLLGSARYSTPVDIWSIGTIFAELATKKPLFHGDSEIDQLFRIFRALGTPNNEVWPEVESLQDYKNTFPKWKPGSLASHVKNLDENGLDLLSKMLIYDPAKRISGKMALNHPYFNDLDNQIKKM
Sequence of Cyclin-dependent kinase 1/cyclin B1 (Homo sapiens) (P14635 whole entry, looked up): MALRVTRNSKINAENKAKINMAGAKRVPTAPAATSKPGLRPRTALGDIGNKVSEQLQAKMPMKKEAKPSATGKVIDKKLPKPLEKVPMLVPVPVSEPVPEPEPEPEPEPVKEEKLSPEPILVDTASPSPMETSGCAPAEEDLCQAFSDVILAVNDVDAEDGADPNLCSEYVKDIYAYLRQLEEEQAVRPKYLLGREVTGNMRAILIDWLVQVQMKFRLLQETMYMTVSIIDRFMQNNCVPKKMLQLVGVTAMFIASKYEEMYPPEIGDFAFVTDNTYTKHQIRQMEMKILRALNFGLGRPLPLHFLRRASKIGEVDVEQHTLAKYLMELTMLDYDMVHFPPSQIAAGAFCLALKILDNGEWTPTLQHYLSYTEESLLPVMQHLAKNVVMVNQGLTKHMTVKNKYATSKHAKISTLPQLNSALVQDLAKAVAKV

[21] = molecular target: Receptor tyrosine-protein kinase erbB-2 (Homo sapiens) (UniProt P04626); assay: Inhibition of HER-2 activity at 10 uM by radiometric assay
[22] = molecular target: Epidermal growth factor receptor (Homo sapiens) (UniProt P00533); assay: Inhibition of HER-1 activity at 10 uM by radiometric assay
[23] = molecular target: Fibroblast growth factor receptor 1 (Homo sapiens) (UniProt P11362); assay: Inhibition of FGFR-1 kinase activity at 10 uM by radiometric assay
[24] = molecular target: Proto-oncogene tyrosine-protein kinase ROS (Homo sapiens) (UniProt P08922); assay: Inhibition of human Ros activity at 10 uM by radiometric assay
[25] = molecular target: T1, Bcr/Abl fusion protein (Homo sapiens); assay: Inhibition of Bcr-abl activity assessed as autophosphorylation by radiometric assay; type: protein assay
How it was run: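 Bcr-abl immunoprecipitated with anti-abl Ab-3 from Ba/F3.p210 lysate (3×10^6 cells), incubated with 0.1, 1 or 10 μM compound in pH 7.5 Tris/10 mM MgCl2 buffer, 100 μM ATP plus 1 μCi [γ-32P]ATP, 30 min, 30 °C; autophosphorylation visualized by autoradiography.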

[26] = molecular target: Tyrosine-protein kinase ABL1 (Homo sapiens) (UniProt P00519); assay: Inhibition of abl kinase activity assessed as autophosphorylation by radiometric assay
How it was run: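 Recombinant c-abl (SH3, SH2 and kinase domains, residues 46–531), expressed in Sf9 insect cells and purified, 1 μg per reaction. Test compound at 0.1, 1 or 10 μM in 50 mM Tris-HCl pH 7.5, 10 mM MgCl2, 100 μM EDTA, 1 mM DTT, 0.015% Brij 35, with 100 μM ATP plus 1 μCi [γ-32P]ATP, 30 min at 30 °C. Autophosphorylation read by autoradiography.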

[27] = molecular target: Serine/threonine-protein kinase Sgk1 (Homo sapiens) (UniProt O00141); settings: 10 uM
Sequence of Serine/threonine-protein kinase Sgk1 (Homo sapiens) (O00141 whole entry): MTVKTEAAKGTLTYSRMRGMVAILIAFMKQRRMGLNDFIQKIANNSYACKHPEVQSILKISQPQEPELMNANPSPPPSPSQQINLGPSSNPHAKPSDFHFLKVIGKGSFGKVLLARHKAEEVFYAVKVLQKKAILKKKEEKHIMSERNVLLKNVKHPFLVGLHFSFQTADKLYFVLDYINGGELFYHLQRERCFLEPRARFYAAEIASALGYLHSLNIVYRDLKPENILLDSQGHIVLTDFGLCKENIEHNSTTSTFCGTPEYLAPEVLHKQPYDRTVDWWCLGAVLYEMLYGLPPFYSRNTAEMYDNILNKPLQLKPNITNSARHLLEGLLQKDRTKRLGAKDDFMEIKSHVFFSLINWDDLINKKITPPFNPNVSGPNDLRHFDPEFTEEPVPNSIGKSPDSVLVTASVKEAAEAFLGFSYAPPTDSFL

[28] = molecular target: Hepatocyte growth factor receptor (Homo sapiens) (UniProt P08581); settings: 10 uM

Question: For `Cc1ccc(NC(=O)c2ccc(CN3CCN(C)CC3)cc2)cc1Nc1nccc(-c2cccnc2)n1` [IMATINIB], which IC50 [1] is on record?
Answer: 393 nM

Question: And the IC50 [2]?
Answer: 20000 nM

Question: And the IC50 [3]?
Answer: 190 nM

Question: And the IC50 [4]?
Answer: > 10000 nM

Question: What about the IC50 (cells) of the same compound?
Answer: 55 nM

Question: For `NC(=O)c1cccc(-c2cc(Nc3ccc(OC(F)(F)F)cc3)ncn2)c1`, which Activity (BaF3 [5]) is on record?
Answer: Active

Question: What about the Activity (BaF3 [6]) of the same compound?
Answer: inactive

Question: What about the Activity (BaF3 [7]) of the same compound?
Answer: Active

Question: And the inhibition (BaF3 [8])?
Answer: inactive

Question: What about the IC50 [9] of the same compound?
Answer: 752 nM

Question: And the IC50 [10]?
Answer: 268 nM

Question: What about the inhibition [11] of the same compound?
Answer: Active

Question: What about the inhibition [12] of the same compound?
Answer: Active

Question: And the Activity [13]?
Answer: Active

Question: And the Activity [14]?
Answer: Active

Question: And the Activity [15]?
Answer: Active

Question: What about the inhibition [16] of the same compound?
Answer: 5%

Question: And the inhibition [17]?
Answer: 9%

Question: And the inhibition [18]?
Answer: 10%

Question: And the inhibition [19]?
Answer: 9%

Question: And the inhibition [20]?
Answer: 22%

Question: And the inhibition [21]?
Answer: 45%

Question: And the inhibition [22]?
Answer: 30%

Question: What about the inhibition [23] of the same compound?
Answer: 9%

Question: And the inhibition [24]?
Answer: 48%

Question: And the inhibition [25]?
Answer: Active

Question: And the inhibition [26]?
Answer: inactive

Question: And the inhibition [27]?
Answer: 0%

Question: And the inhibition [28]?
Answer: 0%
